In data set [1] the target is T1, Sodium/glucose cotransporter 2 (Homo sapiens, UniProt P31639).
T1 sequence (P31639 whole entry): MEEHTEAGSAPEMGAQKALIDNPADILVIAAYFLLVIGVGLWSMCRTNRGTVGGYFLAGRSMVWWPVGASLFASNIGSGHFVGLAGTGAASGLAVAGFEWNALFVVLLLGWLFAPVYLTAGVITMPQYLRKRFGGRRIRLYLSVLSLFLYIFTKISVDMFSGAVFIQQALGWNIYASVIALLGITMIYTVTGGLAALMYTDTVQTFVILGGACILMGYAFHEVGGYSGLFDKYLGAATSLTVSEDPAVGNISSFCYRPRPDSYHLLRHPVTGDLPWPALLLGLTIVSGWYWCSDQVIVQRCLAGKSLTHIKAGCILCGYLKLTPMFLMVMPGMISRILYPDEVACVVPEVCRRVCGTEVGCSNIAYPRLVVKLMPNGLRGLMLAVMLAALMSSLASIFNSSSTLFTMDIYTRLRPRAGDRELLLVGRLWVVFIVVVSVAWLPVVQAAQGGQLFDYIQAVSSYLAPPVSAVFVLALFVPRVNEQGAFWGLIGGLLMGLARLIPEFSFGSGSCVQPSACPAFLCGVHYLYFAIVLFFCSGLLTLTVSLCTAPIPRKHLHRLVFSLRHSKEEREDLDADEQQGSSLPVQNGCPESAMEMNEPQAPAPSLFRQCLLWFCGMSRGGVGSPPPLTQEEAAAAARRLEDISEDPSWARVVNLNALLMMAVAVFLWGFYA
The data set can be described thus: Inhibition of human full length SGLT2 expressed in NIH3T3 cells measured after 1 hr in presence of [14C]-methyl-alpha -D-glucopyranoside by scintillation counter method. The class given is cell-based. In a few lines:
(§1)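 Stable NIH3T3 lines from retroviral transduction of full-length hSGLT1 or hSGLT2 (pBABE-puro, 8 µg/mL polybrene, puromycin 2 µg/mL selection for 2 weeks). Cells plated 2 days ahead, 2 mmol/L sodium butyrate added day 2. Read by scintillation counting. Compound-free buffer served as negative control, sodium-free N-methyl-glucamine buffer as blank.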

For the next data set, the species on record is Homo sapiens. The data set can be described thus: Selectivity ratio of IC50 for human full length SGLT1 to IC50 for human full length SGLT2. In a few lines:
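Ratio of IC50 at hSGLT1 to IC50 at hSGLT2, both from the [14C]methyl-α-D-glucopyranoside uptake assay in stably transfected NIH3T3 cells.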

Data set [2] addresses T2, Sodium/glucose cotransporter 1 (Homo sapiens, UniProt P13866).
T2 sequence (P13866 whole entry): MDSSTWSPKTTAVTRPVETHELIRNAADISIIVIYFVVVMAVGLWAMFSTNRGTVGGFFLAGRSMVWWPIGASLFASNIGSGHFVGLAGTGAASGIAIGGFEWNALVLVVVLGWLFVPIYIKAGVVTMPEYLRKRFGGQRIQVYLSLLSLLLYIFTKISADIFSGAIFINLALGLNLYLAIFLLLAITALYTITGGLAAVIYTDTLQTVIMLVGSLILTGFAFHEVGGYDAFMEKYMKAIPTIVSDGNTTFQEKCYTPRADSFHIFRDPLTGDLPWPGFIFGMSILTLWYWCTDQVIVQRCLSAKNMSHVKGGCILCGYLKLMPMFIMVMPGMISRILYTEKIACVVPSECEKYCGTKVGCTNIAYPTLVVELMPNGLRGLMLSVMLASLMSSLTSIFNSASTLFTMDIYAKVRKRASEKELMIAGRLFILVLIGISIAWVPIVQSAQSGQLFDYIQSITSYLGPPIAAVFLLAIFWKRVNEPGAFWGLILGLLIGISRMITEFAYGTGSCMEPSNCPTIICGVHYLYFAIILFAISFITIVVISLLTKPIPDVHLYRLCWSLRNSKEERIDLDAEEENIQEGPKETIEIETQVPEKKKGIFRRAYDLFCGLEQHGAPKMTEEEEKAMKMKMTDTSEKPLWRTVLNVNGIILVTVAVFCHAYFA
The experiment in a line: Inhibition of human full length SGLT1 expressed in NIH3T3 cells measured after 1 hr in presence of [14C]-methyl-alpha -D-glucopyranoside by scintillation counter method. It counts as cell-based. In a few lines: as §1

Data set [3] deals with T3, Sodium/glucose cotransporter 2 (Homo sapiens) (UniProt P31639).
T3 sequence (whole entry): T1 sequence (P31639 whole entry)
The data set can be described thus: Binding affinity to human SGLT2 assessed as dissociation half-life.

In data set [4] the test system is Mus musculus. The data set can be described thus: Effect on urinary volume in C57BL/6J mouse at 1 mg/kg, po administered as single dose measured after 24 hrs (reference value: 1.24 +/- 0.45 mL). It counts as ADME, organism-based. The settings on record: in vivo.
Data set [5] deals with Rattus norvegicus. The data set can be described thus: Effect on urinary volume in Sprague-Dawley rat at 1 mg/kg, po administered as single dose measured after 24 hrs (reference value: 24.17 +/- 7.11 mL). The following applies: in vivo. It counts as ADME, organism-based.
For data set [6], the system named is Mus musculus. The experiment in a line: Effect on urine glucose concentration in C57BL/6J mouse at 1 mg/kg, po administered as single dose measured after 24 hrs by glucose oxidase method (reference value: 0.74 +/- 0.14 mmol/L). It counts as functional.
Data set [7] concerns Rattus norvegicus. The experiment in a line: Effect on urine glucose excretion in Sprague-Dawley rat 1 mg/kg, po administered as single dose measured after 24 hrs assessed per 100 grams (reference value: 0.51 +/- 0.40 mg). It counts as functional.
In data set [8] the test system is Rattus norvegicus. The data set can be described thus: Effect on urine glucose concentration in Sprague-Dawley rat at 1 mg/kg, po administered as single dose measured after 24 hrs by glucose oxidase method (reference value: 0.28 +/- 0.16 mmol/L). It counts as functional.
In data set [9] the test system is Mus musculus. The data set can be described thus: Effect on urine glucose excretion in C57BL/6J mouse at 1 mg/kg, po administered as single dose measured after 24 hrs assessed per 100 grams (reference value: 0.84 +/- 0.40 mg ). The class given is functional.

As a reminder, the IC50 is the concentration that inhibits the measured activity by half. For `C[C@H]1O[C@]2(OCc3ccc(Cc4ccc(-c5ccc(F)cc5)s4)cc32)[C@H](O)[C@@H](O)[C@@H]1O`, the IC50 in data set [1] is greater than 100 nM. On to `COC(=O)c1ccc(Cc2cc3c(cc2Cl)CO[C@]32O[C@H](C)[C@@H](O)[C@H](O)[C@H]2O)s1`, for which, in the data set listed under Homo sapiens, the Ratio IC50 turned out to be 58. In addition, the IC50 stood at 3000 nM in [2] and 51.5 nM in data set [1]. `CCCOCCc1ccc(Cc2cc3c(cc2Cl)CO[C@]32O[C@H](C)[C@@H](O)[C@H](O)[C@H]2O)s1`: the Ratio IC50 in the data set listed under Homo sapiens was 117. Besides, the IC50 in [2] worked out at 5000 nM; in [1], 42.3 nM.

Regarding `CCOc1ccc(Cc2ccc3c(c2)[C@]2(OC3)O[C@H](C)[C@@H](O)[C@H](O)[C@H]2O)cc1`, in data set [1], the IC50 is greater than 100 nM. With `CCOc1ccc(Cc2cc([C@@H]3S[C@H](CO)[C@@H](O)[C@H](O)[C@H]3O)c(OC)cc2C)cc1`, the T1/2 in data set [3] was 7 h. As for `C[C@H]1O[C@]2(OCc3cc(Cl)c(Cc4ccc(C=O)s4)cc32)[C@H](O)[C@@H](O)[C@@H]1O`, the Ratio IC50 in the data set filed under Homo sapiens was 70. The IC50 is 3600 nM in data set [2] and 51.3 nM in data set [1].

`CCc1ccc(Cc2ccc3c(c2)[C@]2(OC3)O[C@H](C)[C@@H](O)[C@H](O)[C@H]2O)cc1`: in the data set listed under Homo sapiens, the Ratio IC50 was determined as 351. In the case of `CCCc1ccc(Cc2ccc3c(c2)[C@]2(OC3)O[C@H](C)[C@@H](O)[C@H](O)[C@H]2O)s1`, the IC50 in [1] is greater than 100 nM. On the same count and under the same terms, with `Cc1ccc(Cc2ccc3c(c2)[C@]2(OC3)O[C@H](C)[C@@H](O)[C@H](O)[C@H]2O)cc1` the figure was greater than 100 nM.

In the case of `CCOCCc1ccc(Cc2cc3c(cc2Cl)CO[C@]32O[C@H](C)[C@@H](O)[C@H](O)[C@H]2O)s1`, the Ratio IC50 in the data set listed under Homo sapiens worked out at 71. Further, the figures for the IC50 in data set [2] and in data set [1] were 4800 nM and 67.5 nM, respectively. With `C[C@H]1O[C@]2(OCc3ccc(Cc4cc5ccccc5o4)cc32)[C@H](O)[C@@H](O)[C@@H]1O`, the IC50 in data set [1] was greater than 100 nM. As for `C[C@H]1O[C@]2(OCc3ccc(Cc4ccc(Cl)s4)cc32)[C@H](O)[C@@H](O)[C@@H]1O`, the IC50 in data set [1] was greater than 100 nM. Regarding `C[C@H]1O[C@]2(OCc3ccc(Cc4cc5ccccc5s4)cc32)[C@H](O)[C@@H](O)[C@@H]1O`, in [1], the IC50 is greater than 100 nM. Take `COCCc1ccc(Cc2cc3c(cc2Cl)CO[C@]32O[C@H](C)[C@@H](O)[C@H](O)[C@H]2O)s1`: the Ratio IC50 in the data set listed under Homo sapiens is 68. Besides, the 50% inhibitory concentration (IC50) in data set [2] was 4700 nM; in [1], 69.4 nM.

As to `COc1ccc(Cc2ccc3c(c2)[C@]2(OC3)O[C@H](C)[C@@H](O)[C@H](O)[C@H]2O)cc1`, the IC50 in data set [1] is greater than 100 nM. As to `Cc1ccc(Cc2ccc3c(c2)[C@]2(OC3)O[C@H](C)[C@@H](O)[C@H](O)[C@H]2O)s1`, the IC50 in data set [1] is greater than 100 nM. The same measure, in the same setting: under `CC(C)c1ccc(Cc2ccc3c(c2)[C@]2(OC3)O[C@H](C)[C@@H](O)[C@H](O)[C@H]2O)cc1` stands greater than 100 nM. With `CCc1ccc(Cc2cc3c(cc2Cl)CO[C@]32O[C@H](C)[C@@H](O)[C@H](O)[C@H]2O)cc1`, the Ratio IC50 in the data set listed under Homo sapiens was determined as 13. In addition, the IC50 in data set [2] was 400 nM. Turning to `CCOc1ccc(Cc2cc3c(cc2Cl)CO[C@]32O[C@H](C)[C@@H](O)[C@H](O)[C@H]2O)cc1`, the Ratio IC50 in the data set filed under Homo sapiens was found to be 60. The IC50 in data set [2] stood at 500 nM; in data set [1] it was 8.8 nM. In the case of `C[C@H]1O[C@]2(OCc3ccc(Cc4ccc(-c5ccccn5)s4)cc32)[C@H](O)[C@@H](O)[C@@H]1O`, the half-maximal inhibitory concentration (IC50) in data set [1] was greater than 100 nM.

Regarding `C[C@H]1O[C@]2(OCc3cc(Cl)c(Cc4ccc(CO)s4)cc32)[C@H](O)[C@@H](O)[C@@H]1O`, the Ratio IC50 in the data set filed under Homo sapiens is 47. In addition, the values for the IC50 in data set [2] and in [1] were 2200 nM and 47.2 nM, respectively. `CCc1ccc(Cc2cc3c(cc2F)CO[C@]32O[C@H](C)[C@@H](O)[C@H](O)[C@H]2O)s1`: the Ratio IC50 in the data set filed under Homo sapiens stood at 988. For the same molecule, in data set [1], the IC50 amounted to 26.2 nM. Regarding `CCCc1ccc(Cc2ccc3c(c2)[C@]2(OC3)O[C@H](C)[C@@H](O)[C@H](O)[C@H]2O)cc1`, in [1], the IC50 is greater than 100 nM. `C[C@H]1O[C@]2(OCc3ccc(Cc4ccc5ccccc5c4)cc32)[C@H](O)[C@@H](O)[C@@H]1O`: the IC50 in data set [1] is greater than 100 nM. As to `C[C@H]1O[C@]2(OCc3cc(Cl)c(Cc4cc5ccccc5s4)cc32)[C@H](O)[C@@H](O)[C@@H]1O`, the Ratio IC50 in the data set filed under Homo sapiens amounted to 81. In [2], the IC50 is 2000 nM. Consider `C[C@H]1O[C@]2(OCc3ccc(Cc4ccc(-c5ccccc5)s4)cc32)[C@H](O)[C@@H](O)[C@@H]1O`, for which, in [1], the IC50 is greater than 100 nM. As for `C[C@H]1O[C@]2(OCc3cc(Cl)c(Cc4ccc(-c5ccc(F)cc5)s4)cc32)[C@H](O)[C@@H](O)[C@@H]1O`, the 50% inhibitory concentration (IC50) in data set [1] is greater than 100 nM. Consider `COC(=O)Cc1ccc(Cc2cc3c(cc2Cl)CO[C@]32O[C@H](C)[C@@H](O)[C@H](O)[C@H]2O)s1`, for which, in the data set filed under Homo sapiens, the Ratio IC50 came out at 151. Moreover, the IC50 stood at 6400 nM in [2] and 42.4 nM in data set [1].

Take `OC[C@H]1O[C@@H](c2ccc(Cl)c(Cc3ccc(O[C@H]4CCOC4)cc3)c2)[C@H](O)[C@@H](O)[C@@H]1O`: the T1/2 in [3] was 1 h. `CCc1ccc(Cc2ccc3c(c2)[C@]2(OC3)O[C@H](CO)[C@@H](O)[C@H](O)[C@H]2O)cc1.O` [TOFOGLIFLOZIN]: the Activity in the data set with Mus musculus [4] is 1.3 mL; with Rattus norvegicus [5], 26.5 mL; in the data set on Mus musculus [6], 56.27 mmol/L; in the data set on Rattus norvegicus [7] it was 73.68 mg; in the data set with Rattus norvegicus [8], 43.67 mmol/L; in the data set with Mus musculus [9] it was 48.85 mg.

For the molecule `C[C@H]1O[C@]2(OCc3cc(Cl)c(Cc4ccc(Cl)s4)cc32)[C@H](O)[C@@H](O)[C@@H]1O`, in the data set filed under Homo sapiens, the Ratio IC50 is 30. Further, the IC50 in data set [2] was determined as 500 nM; in data set [1] it was 15.9 nM. `Cc1ccc(Cc2cc3c(cc2Cl)CO[C@]32O[C@H](C)[C@@H](O)[C@H](O)[C@H]2O)s1`: the Ratio IC50 in the data set listed under Homo sapiens is 46. The values for the IC50 in [2] and in [1] were 400 nM and 8.5 nM, respectively. With `CCc1ccc(Cc2ccc3c(c2)[C@]2(OC3)O[C@H](C)[C@@H](O)[C@H](O)[C@H]2O)s1`, the IC50 in data set [1] is greater than 100 nM.

(Values after ChEMBL document CHEMBL4364314, “Design, synthesis and biological evaluation of 6-deoxy O-spiroketal C-arylglucosides as novel renal sodium-dependent glucose cotransporter 2 (SGLT2) inhibitors for the treatment of type 2 diabetes” (Eur J Med Chem, 2019).)
